Reference: ChEMBL document CHEMBL4038269, “Design, synthesis and evaluation of novel feruloyl-donepezil hybrids as potential multitarget drugs for the treatment of Alzheimer's disease” (Eur J Med Chem, 2017)
Activity calls are given as the source filed them.

Tests used:
[1] = target: T1, Acetylcholinesterase (Electrophorus electricus, UniProt O42275); assay: Non-competitive inhibition of Electrophorus electricus AChE using acetylthiocholine iodide as substrate pretreated for 10 mins followed by substrate addition measured at 12 secs interval for 5 mins by Ellman's method
T1 sequence (O42275 whole entry): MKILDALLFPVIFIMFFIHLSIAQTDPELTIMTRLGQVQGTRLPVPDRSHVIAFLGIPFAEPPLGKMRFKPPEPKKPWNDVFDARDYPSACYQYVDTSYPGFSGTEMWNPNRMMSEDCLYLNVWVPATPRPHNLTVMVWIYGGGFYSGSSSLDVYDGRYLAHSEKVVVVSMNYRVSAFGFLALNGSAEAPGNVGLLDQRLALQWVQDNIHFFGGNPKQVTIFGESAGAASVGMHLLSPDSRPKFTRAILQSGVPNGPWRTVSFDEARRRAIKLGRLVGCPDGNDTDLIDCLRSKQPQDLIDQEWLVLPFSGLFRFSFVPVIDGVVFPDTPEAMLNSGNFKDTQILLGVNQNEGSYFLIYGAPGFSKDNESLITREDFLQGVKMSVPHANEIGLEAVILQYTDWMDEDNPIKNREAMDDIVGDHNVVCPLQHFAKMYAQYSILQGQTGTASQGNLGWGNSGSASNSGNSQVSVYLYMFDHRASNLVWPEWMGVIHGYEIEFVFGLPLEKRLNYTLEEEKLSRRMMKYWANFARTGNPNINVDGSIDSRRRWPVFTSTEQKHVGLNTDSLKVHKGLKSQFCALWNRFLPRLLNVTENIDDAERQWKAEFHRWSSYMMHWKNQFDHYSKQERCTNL

[2] = test system: Mus musculus; assay: Antinociceptive activity in carrageenan-induced Swiss mouse model of mechanical hyperalgesia at 100 umol/kg, po pretreated for 1 hr followed by carrageenan challenge measured at 3 hrs to 7 hrs post dose by Von Frey filament assay; format: functional, organism-based
Outline: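 Male Swiss mice (n=8) dosed orally with 100 µmol/kg or vehicle 1 h before intraplantar carrageenan (100 µg/paw). Mechanical threshold measured by up-and-down Von Frey method after 60 min acclimation on a wire screen. Started at 0.4 g filament, ≥6 trials at 10 s intervals, about 4 s per application. Reported as mean threshold in grams ± SEM.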

[3] = Metal chelating activity assessed as compound-Fe3+ complex formation at 75 uM after 30 mins by UV-Vis spectrophotometric method; format: functional
Outline: (§1)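 UV-Vis spectra in ethanol of compound at 75 µM alone or after 30 min incubation with CuSO4, FeSO4, FeCl3 or ZnCl2 (150 µM). Absorption maxima recorded.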

[4] = test system: SH-SY5Y; assay: Antioxidant activity in human SH-SY5Y cells assessed as reduction in H2O2-induced reactive oxygen species formation measured after 24 hrs by DCFH-DA probe based fluorescence assay; format: functional, cell-based
[5] = target: T1, Acetylcholinesterase; assay: Inhibition of Electrophorus electricus AChE using acetylthiocholine iodide as substrate pretreated for 10 mins followed by substrate addition measured at 12 secs interval for 5 mins by Ellman's method
[6] = Cytotoxicity against human SH-SY5Y cells assessed as reduction in cell viability at 40 uM after 24 hrs by MTT assay relative to control; format: cell-based; settings: read-out: INH
Outline: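 SH-SY5Y cells seeded at 2 x 10^4 cells/well, grown 24 h, then exposed to compound 1.25–40 µM for 24 h at 37 °C. MTT (5 mg/mL in PBS) added for 2 h and formazan dissolved in isopropanol. Read at 570 nm, reference 690 nm. Viability loss reported as percent at the top concentration, 40 µM.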

[7] = target: T2, Nuclear factor erythroid 2-related factor 2 (Homo sapiens) (UniProt Q16236); assay: Induction of Nrf2 nuclear translocation in human SH-SY5Y cells assessed as Nrf2 binding to antioxidant response element at 20 uM measured after 1 to 6 hrs by TransAM ELISA; format: cell-based; settings: TDE = time-dependent effect
T2 sequence (whole entry): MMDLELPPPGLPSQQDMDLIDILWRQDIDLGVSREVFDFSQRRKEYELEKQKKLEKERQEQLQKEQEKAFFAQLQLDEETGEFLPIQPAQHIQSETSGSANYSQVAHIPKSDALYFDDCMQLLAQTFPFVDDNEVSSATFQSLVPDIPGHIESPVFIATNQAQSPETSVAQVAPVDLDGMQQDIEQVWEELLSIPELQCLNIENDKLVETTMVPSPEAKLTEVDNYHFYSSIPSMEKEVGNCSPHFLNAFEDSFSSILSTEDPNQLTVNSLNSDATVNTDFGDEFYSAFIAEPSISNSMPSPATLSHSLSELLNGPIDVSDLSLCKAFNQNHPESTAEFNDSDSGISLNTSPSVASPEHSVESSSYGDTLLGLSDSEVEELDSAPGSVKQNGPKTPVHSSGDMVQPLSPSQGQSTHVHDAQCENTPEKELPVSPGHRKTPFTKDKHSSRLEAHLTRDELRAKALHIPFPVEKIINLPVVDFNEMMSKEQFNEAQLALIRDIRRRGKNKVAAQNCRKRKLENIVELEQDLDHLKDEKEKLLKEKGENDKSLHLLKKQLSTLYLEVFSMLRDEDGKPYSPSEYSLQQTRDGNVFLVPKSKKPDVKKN
Outline: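 SH-SY5Y cells seeded at 2×10^6 per 60 mm dish, grown 24 h, then given 20 µM compound for 1-6 h at 37 °C. Nuclear extracts prepared by kit. 20 µg nuclear protein tested for Nrf2 DNA binding by TransAM Nrf2 immunoassay. Expressed as % of control cells; mean ± SD of three experiments. Nrf2-transfected COS-7 cells served as positive control.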

[8] = test system: SH-SY5Y; assay: Antioxidant activity in human SH-SY5Y cells assessed as reduction in H2O2-induced reactive oxygen species formation at 20 uM pretreated for 24 hrs followed by H2O2 addition measured after 30 mins DCFH-DA probe based fluorescence assay; format: functional, cell-based
Outline: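 SH-SY5Y cells treated 24 h with compound (20 µM in figure), then exposed to 100 µM H2O2 for 30 min. Intracellular ROS read with DCFH-DA probe (10 µg/mL, 30 min preload) at ex 485/em 535 nm. Expressed as % of control cells; mean ± SD, three independent experiments.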

[9] = test system: Mus musculus; assay: Anti-inflammatory activity in Swiss mouse assessed as reduction in carrageenan-induced paw edema at 100 umol/kg, po pretreated for 1 hr followed by carrageenan challenge after 3 hrs by plethysmometer; format: functional, organism-based
Outline: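 Adult male Swiss mice (22-28 g), fasted overnight, given vehicle (DMSO 2% in sterile saline) or 100 µmol/kg orally 1 h before intraplantar carrageenan. Methods give 400 µg/20 µl and n=10 per group; figure legend gives 100 µg/paw and n=8. Right hind paw volume read by plethysmometer at 1, 3 and 5 h. Reported as change in µL from basal volume, mean ± SEM.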

[10] = test system: SH-SY5Y; assay: Iron chelating activity in human SH-SY5Y cells assessed as reduction in FeSO4/H2O2-induced reactive oxygen species formation at 10 to 20 uM after 30 mins by DCFH-DA probe based fluorescence assay; format: functional, cell-based
Outline: (§2)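 SH-SY5Y cells seeded at 3 x 10^4 cells/well and preloaded with DCFH-DA (10 µg/mL, 30 min, room temperature). Then given compound (5, 10, 20 µM) with FeSO4/H2O2 or CuSO4/H2O2 for 30 min; metal 25 µM and H2O2 100 µM per figure legend. Fluorescence read at ex 485/em 535 nm, arbitrary units. Mean ± SD of three experiments.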

[11] = target: Acetylcholinesterase (Electrophorus electricus) (UniProt O42275); assay: Inhibition of Electrophorus electricus AChE at 30 uM using acetylthiocholine iodide as substrate pretreated for 10 mins followed by substrate addition measured at 12 secs interval for 5 mins by Ellman's method relative to control
Sequence of Acetylcholinesterase (Electrophorus electricus) (O42275 24-633 limits assumed): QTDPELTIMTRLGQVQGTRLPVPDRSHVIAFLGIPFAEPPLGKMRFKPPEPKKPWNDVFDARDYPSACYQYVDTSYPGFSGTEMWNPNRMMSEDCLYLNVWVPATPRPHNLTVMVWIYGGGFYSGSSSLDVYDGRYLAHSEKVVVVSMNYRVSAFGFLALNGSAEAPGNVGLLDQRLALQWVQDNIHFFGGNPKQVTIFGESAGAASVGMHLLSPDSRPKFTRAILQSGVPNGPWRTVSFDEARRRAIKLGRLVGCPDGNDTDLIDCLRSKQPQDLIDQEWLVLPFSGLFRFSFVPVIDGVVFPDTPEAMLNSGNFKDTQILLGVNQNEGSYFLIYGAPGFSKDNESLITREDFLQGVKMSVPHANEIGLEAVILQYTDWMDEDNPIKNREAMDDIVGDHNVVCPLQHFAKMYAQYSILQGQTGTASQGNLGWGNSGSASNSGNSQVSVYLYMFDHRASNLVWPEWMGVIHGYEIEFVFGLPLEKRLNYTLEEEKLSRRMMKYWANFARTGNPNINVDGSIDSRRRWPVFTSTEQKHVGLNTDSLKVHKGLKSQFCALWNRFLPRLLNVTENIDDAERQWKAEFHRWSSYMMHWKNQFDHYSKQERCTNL
Outline: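 Enzyme (0.5 U/mL) with DTNB (10 mM) in 0.1 M sodium phosphate pH 7.4; compound at 30 μM preincubated 10 min, then acetylthiocholine or butyrylthiocholine iodide added ([…]); A412 read every 12 s for 5 min. Velocity as percent of vehicle control; means and pooled SD from 2-4 experiments in triplicate. DMSO ≤0.2% final.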

[12] = Metal chelating activity assessed as absorption maximum for compound-Cu2+ complex formation at 75 uM after 30 mins by UV-Vis spectrophotometric method (reference value: 237.2 nanometer); format: functional; outline: as §1
[13] = test system: SH-SY5Y; assay: Copper chelating activity in human SH-SY5Y cells assessed as reduction in CuSO4/H2O2-induced reactive oxygen species formation at 10 to 20 uM after 30 mins by DCFH-DA probe based fluorescence assay; format: functional, cell-based; outline: as §2

SMILES: COc1cc(/C=C/C(=O)OCC2CCN(Cc3ccccc3)CC2)ccc1O
- Ki [1]: 1040 nM
- Activity [2]: Active
- Activity [3]: inactive
- Activity [4]: Dose-dependent effect
- IC50 ([4]; Homo sapiens, SH-SY5Y, 24 h, read-out: IC50): 16900 nM
- IC50 [5]: 460 nM
- cytotoxicity at 24 h, 40 µM [6]: 6%
- Activity [7]: Tde
- Activity [8]: Active
- Activity [9]: Active
- Activity [10]: Active
- inhibition [11]: 50%
- Activity [12]: 248 nm
- Activity [13]: Active
